The source of these data is ChEMBL document CHEMBL1909525, “Synthesis and anticonvulsant activity of novel 2,6-diketopiperazine derivatives. Part 1: perhydropyrrole[1,2-a]pyrazines” (Eur J Med Chem, 2011).

Data set [1] concerns Mus musculus. As to the kind of experiment: Neurotoxicity in albino Carworth Farms No.1 mouse assessed as motor impairment at 30 mg/kg, ip after 4 hrs by rotarod test. Set-up: dose 30 mg/kg, route intraperitoneal. The conditions noted are these: in vivo. It counts as toxicity, organism-based. Summed up:
(§1)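 Rotorod neurotoxicity in mice at 6 r.p.m. Compound given i.p. (30, 100, 300 mg/kg) in 0.5% methylcellulose; tested at 30 min and 4 h. Impairment is inability to keep equilibrium on the rod for a given time; scored as impaired/tested.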
(In general: Falling from the rotarod earlier than controls is read as motor impairment.)

Data set [2] deals with Mus musculus. As to the kind of experiment: Anticonvulsant activity in albino Carworth Farms No.1 mouse assessed as protection against subcutaneous metrazol-induced seizure at 100 mg/kg, ip after 0.5 hrs. It counts as functional, organism-based. Set-up: dose 100 mg/kg. Summed up: (§2)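 Mouse scMET test. Compound given i.p. (30, 100 or 300 mg/kg) in 0.5% methylcellulose. Pentylenetetrazole 85 mg/kg (CD97) given s.c. at 0.5 or 4 h, then mice observed for 30 min. Protection is absence of clonic spasms; scored as protected/tested.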

In data set [3] the test system is Mus musculus. As to the kind of experiment: Neurotoxicity in albino Carworth Farms No.1 mouse assessed as motor impairment at 100 mg/kg, ip after 0.5 hrs by rotarod test. It counts as toxicity, organism-based. On the set-up: dose 100 mg/kg, route intraperitoneal. The conditions noted are these: in vivo. The procedure, abridged: as §1
For data set [4], the system named is Mus musculus. As to the kind of experiment: Anticonvulsant activity in albino Carworth Farms No.1 mouse assessed as protection against maximal electroshock-induced seizure at 300 mg/kg, ip after 0.5 hrs. It counts as functional, organism-based. On the set-up: dose 300 mg/kg. Summed up: (§3)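 Mouse MES test with compound given i.p. (30, 100 or 300 mg/kg) in 0.5% methylcellulose; tested at 0.5 and 4 h. Corneal stimulus of 50 mA at 60 Hz for 0.2 s, electrodes primed with 0.5% butacaine in 0.9% NaCl. Protection is abolition of hindlimb tonic extension; scored as protected/tested.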
(In general: In the maximal electroshock model the usual endpoint is tonic extension of the hind limbs.)

Data set [5] relates to Mus musculus. Nature of the data set: Anticonvulsant activity in albino Carworth Farms No.1 mouse assessed as protection against maximal electroshock-induced seizure at 100 mg/kg, ip after 0.5 hrs. It counts as functional, organism-based. Set-up: dose 100 mg/kg. Summed up: as §3
Data set [6] deals with Mus musculus. Nature of the data set: Neurotoxicity in albino Carworth Farms No.1 mouse assessed as motor impairment at 300 mg/kg, ip after 4 hrs by rotarod test. The conditions noted are these: in vivo. It counts as toxicity, organism-based. On the set-up: dose 300 mg/kg, route intraperitoneal. The procedure, abridged: as §1
Data set [7] concerns Mus musculus. As to the kind of experiment: Anticonvulsant activity in albino Carworth Farms No.1 mouse assessed as protection against subcutaneous metrazol-induced seizure at 300 mg/kg, ip after 4 hrs. It counts as functional, organism-based. On the set-up: dose 300 mg/kg. The procedure, abridged:
as §2

Data set [8] deals with Mus musculus. Nature of the data set: Anticonvulsant activity in albino Carworth Farms No.1 mouse assessed as protection against subcutaneous metrazol-induced seizure at 300 mg/kg, ip after 0.5 hrs. It counts as functional, organism-based. On the set-up: dose 300 mg/kg. The procedure, abridged: as §2
For data set [9], the system named is Mus musculus. As to the kind of experiment: Anticonvulsant activity in albino Carworth Farms No.1 mouse assessed as protection against maximal electroshock-induced seizure at 300 mg/kg, ip after 4 hrs. It counts as functional, organism-based. Set-up: dose 300 mg/kg. Summed up:
as §3

For data set [10], the system named is Mus musculus. As to the kind of experiment: Anticonvulsant activity in albino Carworth Farms No.1 mouse assessed as protection against maximal electroshock-induced seizure at 30 mg/kg, ip after 4 hrs. It counts as functional, organism-based. On the set-up: dose 30 mg/kg. The procedure, abridged: as §3
The test system of data set [11] is Mus musculus. Nature of the data set: Anticonvulsant activity in albino Carworth Farms No.1 mouse assessed as protection against subcutaneous metrazol-induced seizure at 30 mg/kg, ip after 0.5 hrs. It counts as functional, organism-based. On the set-up: dose 30 mg/kg. Summed up: as §2
Data set [12] concerns Mus musculus. Nature of the data set: Toxicity in albino Carworth Farms No.1 mouse maximal electroshock-induced seizure model assessed as death following tonic extension at 100 mg/kg, ip after 4 hrs. It counts as organism-based. Set-up: dose 100 mg/kg, route intraperitoneal. To be noted: in vivo. The procedure, abridged: (§4)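 Mice (18–25 g) were given 30, 100 or 300 mg/kg i.p. in 0.5% (v/v) aqueous methylcellulose. They were tested at 30 min and 4 h with a corneal electroshock (50 mA, 60 Hz, 0.2 s) through electrodes wetted with 0.5% butacaine hemisulphate in 0.9% NaCl. Protection was abolition of hindlimb tonic extension; death following tonic extension was noted per animals tested.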

Data set [13] has as its system Mus musculus. As to the kind of experiment: Neurotoxicity in albino Carworth Farms No.1 mouse assessed as motor impairment at 30 mg/kg, ip after 0.5 hrs by rotarod test. It counts as toxicity, organism-based. On the set-up: dose 30 mg/kg, route intraperitoneal. To be noted: in vivo. The procedure, abridged: as §1
Data set [14] concerns Mus musculus. As to the kind of experiment: Anticonvulsant activity in albino Carworth Farms No.1 mouse assessed as protection against maximal electroshock-induced seizure at 30 mg/kg, ip after 0.5 hrs. It counts as functional, organism-based. On the set-up: dose 30 mg/kg. The procedure, abridged: as §3
In data set [15] the test system is Mus musculus. Nature of the data set: Neurotoxicity in albino Carworth Farms No.1 mouse assessed as motor impairment at 300 mg/kg, ip after 0.5 hrs by rotarod test. It counts as toxicity, organism-based. On the set-up: dose 300 mg/kg, route intraperitoneal. The conditions noted are these: in vivo. The procedure, abridged:
as §1

For data set [16], the system named is Mus musculus. Nature of the data set: Toxicity in albino Carworth Farms No.1 mouse maximal electroshock-induced seizure model assessed as death following tonic extension at 30 mg/kg, ip after 0.5 hrs. It counts as organism-based. On the set-up: dose 30 mg/kg, route intraperitoneal. The conditions noted are these: in vivo. Summed up:
as §4

The subject of data set [17] is Mus musculus. As to the kind of experiment: Neurotoxicity in albino Carworth Farms No.1 mouse assessed as motor impairment at 100 mg/kg, ip after 4 hrs by rotarod test. It counts as toxicity, organism-based. Set-up: dose 100 mg/kg, route intraperitoneal. To be noted: in vivo. The procedure, abridged:
as §1

In data set [18] the test system is Mus musculus. As to the kind of experiment: Anticonvulsant activity in albino Carworth Farms No.1 mouse assessed as protection against maximal electroshock-induced seizure at 100 mg/kg, ip after 4 hrs. It counts as functional, organism-based. Set-up: dose 100 mg/kg. The procedure, abridged:
as §3

Data set [19] has as its system Mus musculus. As to the kind of experiment: Anticonvulsant activity in albino Carworth Farms No.1 mouse assessed as protection against subcutaneous metrazol-induced seizure at 30 mg/kg, ip after 4 hrs. It counts as functional, organism-based. Set-up: dose 30 mg/kg. Summed up: as §2
The test system of data set [20] is Mus musculus. As to the kind of experiment: Anticonvulsant activity in albino Carworth Farms No.1 mouse assessed as protection against subcutaneous metrazol-induced seizure at 100 mg/kg, ip after 4 hrs. It counts as functional, organism-based. On the set-up: dose 100 mg/kg. Summed up:
as §2

Data set [21] has as its system Mus musculus. Nature of the data set: Anticonvulsant activity in ip dosed albino Carworth Farms No.1 mouse assessed as time needs to show peak effect for electric-current for 3 secs-induced seizure after 0.25 hrs by 6Hz minimal clonic seizure test. It counts as functional.
In data set [22] the test system is Mus musculus. Nature of the data set: Anticonvulsant activity in albino Carworth Farms No.1 mouse assessed as protection against electric-current for 3 secs-induced seizure at 100 mg/kg, ip after 2 hrs by 6Hz minimal clonic seizure test. On the set-up: dose 100 mg/kg. It counts as functional, organism-based. Summed up:
(§5)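 6 Hz psychomotor seizure test in mice. Compound given i.p. as a suspension in 0.5% methylcellulose. Corneal stimulation at 32 mA, 0.2-ms monopolar rectangular pulses at 6 Hz for 3 s, from a constant-current device. Tests run 0.25–4 h after dosing. A mouse counted as protected if it resumed normal exploratory behaviour within 10 s; scored as protected/tested.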

Data set [23] is filed under the species Mus musculus. As to the kind of experiment: Protective index, ratio of TD50 for albino Carworth Farms No.1 mouse to ED50 for albino Carworth Farms No.1 mouse by 6Hz minimal clonic seizure test. It counts as functional. Summed up: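 Mouse 6 Hz (32 mA) quantification, compound given i.p. at the time of peak effect. Groups of at least eight mice at varied doses.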

Data set [24] deals with Mus musculus. Nature of the data set: Neurotoxicity in albino Carworth Farms No.1 mouse assessed as motor impairment at 100 mg/kg, ip after 1 hr by rotarod test. It counts as toxicity, organism-based. Set-up: dose 100 mg/kg, route intraperitoneal. To be noted: in vivo. The procedure, abridged:
(§6)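 Rotorod neurotoxicity in mice (18–25 g) following i.p. dosing of a suspension in 0.5% methylcellulose in water, tested at intervals between 0.25 and 4 h. Impairment was scored as failure to keep equilibrium on a 6 r.p.m. rod, reported as number impaired/number tested.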

Data set [25] has as its system Mus musculus. As to the kind of experiment: Neurotoxicity in albino Carworth Farms No.1 mouse assessed as motor impairment at 100 mg/kg, ip after 0.25 hrs by rotarod test. Set-up: dose 100 mg/kg, route intraperitoneal. It counts as toxicity, organism-based. The conditions noted are these: in vivo. Summed up:
as §6

For data set [26], the system named is Mus musculus. As to the kind of experiment: Neurotoxicity in albino Carworth Farms No.1 mouse assessed as motor impairment at 100 mg/kg, ip after 2 hrs by rotarod test. It counts as toxicity, organism-based. To be noted: in vivo. Set-up: dose 100 mg/kg, route intraperitoneal. The procedure, abridged: as §6
Data set [27] deals with Mus musculus. Nature of the data set: Anticonvulsant activity in albino Carworth Farms No.1 mouse assessed as protection against electric-current for 3 secs-induced seizure at 100 mg/kg, ip after 0.25 hrs by 6Hz minimal clonic seizure test. It counts as functional, organism-based. Set-up: dose 100 mg/kg. Summed up: as §5
In data set [28] the test system is Mus musculus. As to the kind of experiment: Anticonvulsant activity in albino Carworth Farms No.1 mouse assessed as protection against electric-current for 3 secs-induced seizure at 100 mg/kg, ip after 1 hr by 6Hz minimal clonic seizure test. It counts as functional, organism-based. Set-up: dose 100 mg/kg. The procedure, abridged:
as §5

The subject of data set [29] is Mus musculus. As to the kind of experiment: Anticonvulsant activity in albino Carworth Farms No.1 mouse assessed as protection against electric-current for 3 secs-induced seizure at 100 mg/kg, ip after 4 hrs by 6Hz minimal clonic seizure test. It counts as functional, organism-based. On the set-up: dose 100 mg/kg. Summed up:
as §5

The source made the active and inactive calls. The calls are words filed in the database; no cut-off is given here.

As for `C[C@H]1C(=O)NC(=O)[C@@H]2CCCN12`, the Activity entry in data set [1] is given as “Non-toxic”; in [3], “Non-toxic”; in [6], “Non-toxic”; in [12], “Toxic”; in data set [13], “Non-toxic”; in data set [15] it was “Non-toxic”. The Activity result in [16] and in [17] was “Toxic” in each case. For the same compound, the outcome in data set [2], in [4], in data set [5], in data set [7], in data set [8] and in [9] was inactive. For the same compound, the result in data set [10], in data set [11], in data set [14], in [18], in [19] and in data set [20] was inactive.
Take `O=C1NC(=O)[C@@H](c2ccccc2)N2CCC[C@@H]12`: the Activity result in [1], in data set [3], in data set [24], in data set [25], in [6] and in [26] was “Non-toxic” throughout. For the same compound, the Activity entry in [13], in [15] and in data set [17] was “Non-toxic” throughout. Also, in data set [21], the Time is 0.25 h. The outcome in data set [2], in [22], in data set [4], in data set [5], in [27] and in data set [7] was inactive. Moreover, the outcome in [8], in data set [9], in data set [10], in data set [11], in data set [28] and in [14] was inactive. Besides, the result in data set [18], in [19], in [29] and in data set [20] was inactive. Further, the “Ratio TD50/ED50” value in data set [23] amounted to 12.2.
